Measurements pooled from the literature.
Protocols differ between the studies behind these lines.
PTGS2: Prostaglandin G/H synthase 2 (PTGS2, Homo sapiens, UniProt P35354)
TMEM97: Sigma intracellular receptor 2 (TMEM97, Homo sapiens, UniProt Q5BJF2)
CHRM3: Muscarinic acetylcholine receptor M3 (CHRM3, Homo sapiens, UniProt P20309)

SMILES | target | test | conditions | quantity | result
CN1C(=O)C(=Cc2cn(-c3nc(Cl)nc(N4CCOCC4)n3)c3ccccc23)C(=O)N(C)C1=O | PTGS2 | enzyme activity, inhibitor |  | IC50 | 0.1 µM
O=c1[nH]c2ccccc2n1CCCN1CCC(n2c(=O)[nH]c3cc(Cl)ccc32)CC1 | Alpha-1D adrenergic receptor (ADRA1D, Homo sapiens, UniProt P25100) | cell-free assay |  | Ki | 0.71 µM
C[C@@H]1NC(=O)[C@H](CC(N)=O)NC(=O)[C@H](Cc2ccccc2)NC(=O)[C@@H]2Cc3ccccc3CN2C(=O)[C@H](CCCNC(=N)N)NC(=O)[C@@H]2CCCN2C(=O)[C@H]2CCCN2C(=O)[C@H](Cc2ccccc2)NC1=O | Melanocyte-stimulating hormone receptor (Mc1r, Mus musculus, UniProt Q01727) | reporter gene, agonist |  | EC50 | > 100 µM
CN1C(=O)C(=Cc2cn(-c3nc(N4CCCC4)nc(N4CCOCC4)n3)c3ccccc23)C(=O)N(C)C1=O | PTGS2 | enzyme activity, inhibitor |  | IC50 | 6 µM
CN1CC[C@@]23CCCC[C@@H]2[C@@H]1Cc1ccc(O)cc13 | TMEM97 | ligand displacement, radioligand |  | Ki | 2.94 µM
Clc1cccc(N2CCNCC2)c1Cl | CHRM3 | ligand displacement, radioligand | cell membranes | Ki | 25.1 µM
CN[C@@H](C)[C@@H](O)c1ccccc1 | TMEM97 | ligand displacement, radioligand |  | Ki | > 10 µM
CCCCCCCCCCCCNCCCc1ccc([N+](=O)[O-])cc1 | CHRM3 | ligand displacement, radioligand |  | Ki | 3.3 µM
